Data set [1] deals with Saccharomyces cerevisiae. Nature of the data set: Antifungal activity against Saccharomyces cerevisiae AD12345678 in YNPG medium containing 1 mg/ml […] after 24 hrs by microdilution method. The data set is classed as functional. The conditions noted are these: AD12345678, 24 h.
Data set [2] relates to Candida albicans. Nature of the data set: Antifungal activity against fluconazole resistant Candida albicans isolate B4 overexpressing MDR1 in RPMI-1640 buffered medium after 24 hrs by microdilution method. The format is functional. The conditions noted are these: Candida albicans, isolate B4, 24 h; read-out: MIC. The method in brief:
(§1)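 C. albicans cells were grown in 2% glucose, 1% yeast extract, 1% Bacto peptone medium before testing. […] CARE-2 fingerprinting confirmed that each pair is a single strain.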
A general note: Dilution methods test growth across graded concentrations, often in twofold steps.

The subject of data set [3] is Saccharomyces cerevisiae. Description: Antifungal activity against Saccharomyces cerevisiae ADCDR1 expressing Candida albicans CDR1 efflux pump in YNPG medium containing 1 mg/ml […] after 24 hrs by microdilution method. The conditions noted are these: ADCDR1, 24 h. The format is functional.
The subject of data set [4] is Saccharomyces cerevisiae. Description: Antifungal activity against wild type Saccharomyces cerevisiae ATCC 9763 in YNPG medium containing 1 mg/ml […] after 24 hrs by microdilution method. The data set is classed as functional. The conditions noted are these: ATCC 9763, 24 h.
The test system of data set [5] is Saccharomyces cerevisiae. Nature of the data set: Antifungal activity against Saccharomyces cerevisiae AD12345678 in YNBG medium containing 1 mg/ml […] after 24 hrs by microdilution method. The conditions noted are these: AD12345678, 24 h. The format is functional.
Data set [6] deals with Candida albicans. Nature of the data set: Antifungal activity against fluconazole resistant Candida albicans isolate Gu5 overexpressing CDR1 and CDR2 in RPMI-1640 buffered medium after 24 hrs by microdilution method. The data set is classed as functional. The conditions noted are these: isolate Gu5, 24 h. The method in brief: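 C. albicans cells were grown in 2% glucose, 1% yeast extract, 1% Bacto peptone medium before testing. CARE-2 fingerprinting confirmed that each pair is a single strain.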

Data set [7] has as its system Candida albicans. Nature of the data set: Antifungal activity against fluconazole sensitive Candida albicans isolate B3 in RPMI-1640 buffered medium after 24 hrs by microdilution method. The format is functional. The conditions noted are these: Candida albicans, isolate B3, 24 h; read-out: MIC. In a few lines: as §1
The subject of data set [8] is Saccharomyces cerevisiae. Nature of the data set: Antifungal activity against Saccharomyces cerevisiae ADCDR2 expressing Candida albicans CDR2 efflux pump in YNPG medium containing 1 mg/ml […] after 24 hrs by microdilution method. The format is functional. The conditions noted are these: ADCDR2, 24 h.
The test system of data set [9] is Saccharomyces cerevisiae. Nature of the data set: Drug uptake in Saccharomyces cerevisiae ADCDR2 expressing Candida albicans CDR2 efflux pump at 200 uM pretreated for 10 mins measured after 60 mins by fluorescamine staining. The data set is classed as ADME, organism-based. The conditions noted are these: in vivo, 1 h.
The subject of data set [10] is Candida albicans. Nature of the data set: Antifungal activity against fluconazole sensitive Candida albicans isolate Gu4 in RPMI-1640 buffered medium after 24 hrs by microdilution method. The format is functional. The conditions noted are these: Candida albicans, isolate Gu4, 24 h; read-out: MIC. In a few lines: as §1
The subject of data set [11] is Saccharomyces cerevisiae. Description: Drug uptake in Saccharomyces cerevisiae ADMDR1 expressing Candida albicans MDR1 efflux pump at 200 uM pretreated for 10 mins measured after 60 mins by fluorescamine staining. The data set is classed as ADME, organism-based. The conditions noted are these: in vivo, 1 h.
The subject of data set [12] is Saccharomyces cerevisiae. Nature of the data set: Drug extrusion in Saccharomyces cerevisiae ADCDR1 expressing Candida albicans CDR1 efflux pump reenergized with glucose at pH 6.0 assessed as fluorescamine-compound conjugate level after 30 mins. The data set is classed as ADME, organism-based. The conditions noted are these: in vivo, pH 6, 0.5 h. In a few lines:
(§2)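 Cells de-energized with 2-deoxy-D-glucose were loaded (200 µM, 60 min, pH 4.0), washed, and resuspended at OD660 1.0 in 50 mM phosphate pH 6.0 at 30°C. After 5-min preincubation, 10 mM glucose was added. Supernatants were sampled every 5 min and assayed with fluorescamine. Unloaded, identically treated cells gave the background control.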

Data set [13] concerns Saccharomyces cerevisiae. Nature of the data set: Antifungal activity against Saccharomyces cerevisiae ADCDR2 expressing Candida albicans CDR2 efflux pump in YNBG medium containing 1 mg/ml […] after 24 hrs by microdilution method. The format is functional. The conditions noted are these: ADCDR2, 24 h.
In data set [14] the test system is Saccharomyces cerevisiae. Nature of the data set: Antifungal activity against Saccharomyces cerevisiae ADMDR1 expressing Candida albicans MDR1 efflux pump in YNBG medium containing 1 mg/ml […] after 24 hrs by microdilution method. The data set is classed as functional. The conditions noted are these: ADMDR1, 24 h.
In data set [15] the test system is Saccharomyces cerevisiae. Nature of the data set: Antifungal activity against Saccharomyces cerevisiae ADMDR1 expressing Candida albicans MDR1 efflux pump in YNPG medium containing 1 mg/ml […] after 24 hrs by microdilution method. The data set is classed as functional. The conditions noted are these: ADMDR1, 24 h.
In data set [16] the test system is Saccharomyces cerevisiae. Nature of the data set: Drug uptake in Saccharomyces cerevisiae ADCDR1 expressing Candida albicans CDR1 efflux pump at 200 uM pretreated for 10 mins measured after 60 mins by fluorescamine staining. The data set is classed as ADME, organism-based. The conditions noted are these: in vivo, 1 h.
The subject of data set [17] is Saccharomyces cerevisiae. Nature of the data set: Drug uptake in Saccharomyces cerevisiae AD12345678 at 200 uM pretreated for 10 mins measured after 60 mins by fluorescamine staining. The conditions noted are these: in vivo, 1 h. The format is ADME, organism-based.
Data set [18] relates to Saccharomyces cerevisiae. Description: Antifungal activity against Saccharomyces cerevisiae ADCDR1 expressing Candida albicans CDR1 efflux pump in YNBG medium containing 1 mg/ml […] after 24 hrs by microdilution method. The data set is classed as functional. The conditions noted are these: ADCDR1, 24 h.
Data set [19] relates to Candida albicans. Nature of the data set: Antifungal activity against wild type Candida albicans 10261 in RPMI-1640 buffered medium after 24 hrs by microdilution method. The format is functional. The conditions noted are these: Candida albicans, 10261, 24 h; read-out: MIC. The method in brief: as §1
The subject of data set [20] is Saccharomyces cerevisiae. Description: Antifungal activity against wild type Saccharomyces cerevisiae ATCC 9763 in YNBG medium containing 1 mg/ml […] after 24 hrs by microdilution method. The data set is classed as functional. The conditions noted are these: ATCC 9763, 24 h.
For data set [21], the system named is Saccharomyces cerevisiae. Description: Drug extrusion in Saccharomyces cerevisiae ADCDR2 expressing Candida albicans CDR2 efflux pump reenergized with glucose at pH 6.0 assessed as fluorescamine-compound conjugate level after 30 mins. The format is ADME, organism-based. The conditions noted are these: in vivo, pH 6, 0.5 h. The method in brief: as §2
Data set [22] deals with Saccharomyces cerevisiae. Nature of the data set: Prodrug stability in Saccharomyces cerevisiae ADCDR2 expressing Candida albicans CDR2 efflux pump assessed as compound cleavage rate measured per mg of protein. The data set is classed as ADME, organism-based. The conditions noted are these: in vivo.
Data set [23] has as its system Candida albicans. Nature of the data set: Prodrug stability in fluconazole sensitive Candida albicans isolate B3 assessed as compound cleavage rate measured per mg of protein. The conditions noted are these: in vivo. The format is ADME, organism-based.
Data set [24] deals with Saccharomyces cerevisiae. Description: Prodrug stability in Saccharomyces cerevisiae ADCDR1 expressing Candida albicans CDR1 efflux pump assessed as compound cleavage rate measured per mg of protein. The format is ADME, organism-based. The conditions noted are these: in vivo.
In data set [25] the test system is Saccharomyces cerevisiae. Description: Prodrug stability in Saccharomyces cerevisiae ADMDR1 expressing Candida albicans MDR1 efflux pump assessed as compound cleavage rate measured per mg of protein. The conditions noted are these: in vivo. The format is ADME, organism-based.
Data set [26] concerns Candida albicans. Description: Prodrug stability in fluconazole sensitive Candida albicans isolate Gu4 assessed as compound cleavage rate measured per mg of protein. The conditions noted are these: in vivo. The data set is classed as ADME, organism-based. In a few lines: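 Oligopeptides were incubated with cell extracts of the yeast cells, and their hydrolytic enzymes cleaved them. The amino acids released were quantified by the Cd-ninhydrin method.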

Data set [27] has as its system Saccharomyces cerevisiae. Description: Drug uptake in Saccharomyces cerevisiae ADMDR1 at 50 uM pretreated for 10 mins measured after 60 mins by fluorescamine staining in presence of fluconazole. The conditions noted are these: in vivo, 1 h.
Data set [28] deals with Saccharomyces cerevisiae. Description: Drug uptake in Saccharomyces cerevisiae ADCDR2 at 200 uM pretreated for 10 mins measured after 60 mins by fluorescamine staining in presence of fluconazole. The format is ADME, organism-based. The conditions noted are these: in vivo, 1 h.
Data set [29] concerns Saccharomyces cerevisiae. Nature of the data set: Prodrug stability in wild type Saccharomyces cerevisiae ATCC 9763 assessed as compound cleavage rate measured per mg of protein. The data set is classed as ADME, organism-based. The conditions noted are these: in vivo.
Data set [30] concerns Candida albicans. Nature of the data set: Prodrug stability in wild type Candida albicans 10261 assessed as compound cleavage rate measured per mg of protein. The data set is classed as ADME, organism-based. The conditions noted are these: in vivo.
For data set [31], the system named is Saccharomyces cerevisiae. Description: Drug uptake in Saccharomyces cerevisiae ADCDR1 at 200 uM pretreated for 10 mins measured after 60 mins by fluorescamine staining in presence of fluconazole. The format is ADME, organism-based. The conditions noted are these: in vivo, 1 h.
In data set [32] the test system is Saccharomyces cerevisiae. Description: Drug uptake in Saccharomyces cerevisiae AD12345678 at 200 uM pretreated for 10 mins measured after 60 mins by fluorescamine staining in presence of fluconazole. The conditions noted are these: in vivo, 1 h. The format is ADME, organism-based.
Data set [33] has as its system Saccharomyces cerevisiae. Nature of the data set: Prodrug stability in Saccharomyces cerevisiae AD12345678 assessed as compound cleavage rate measured per mg of protein. The data set is classed as ADME, organism-based. The conditions noted are these: in vivo.

Values after ≈ are worked out from the molar mass of the structure shown. Residues, ends and D or L forms follow the SMILES beside them.

Usually MIC stands for the lowest concentration that inhibits growth of the organism.

As for `N[C@H]1CCC[C@H]1C(=O)O`, the minimal inhibitory concentration (MIC) amounted to 128 µg/mL (≈ 991 µM) in the data set with Saccharomyces cerevisiae [1]; 8 µg/mL (≈ 61.9 µM) in the data set on Candida albicans [2]; 256 µg/mL (≈ 1980 µM) with Saccharomyces cerevisiae [3]; 64 µg/mL (≈ 496 µM) in the data set on Saccharomyces cerevisiae [4]; 8 µg/mL (≈ 61.9 µM) with Saccharomyces cerevisiae [5]; 4 µg/mL (≈ 31 µM) in the data set on Candida albicans [6]. Moreover, the minimal inhibitory concentration (MIC) with Candida albicans [7] was found to be 2 µg/mL (≈ 15.5 µM); in the data set with Saccharomyces cerevisiae [8] it was 256 µg/mL (≈ 1980 µM); in the data set with Candida albicans [10], 1 µg/mL (≈ 7.74 µM); with Saccharomyces cerevisiae [13], 16 µg/mL (≈ 124 µM); in the data set with Saccharomyces cerevisiae [14], 16 µg/mL (≈ 124 µM); with Saccharomyces cerevisiae [15], 256 µg/mL (≈ 1980 µM). For the same compound, the MIC against Saccharomyces cerevisiae [18] came to 16 µg/mL (≈ 124 µM); in the data set on Candida albicans [19], 1 µg/mL (≈ 7.74 µM); in the data set with Saccharomyces cerevisiae [20], 4 µg/mL (≈ 31 µM). For the same compound, the Drug uptake in the data set with Saccharomyces cerevisiae [9] worked out at 1.85 nmol/min/mg; in the data set with Saccharomyces cerevisiae [11], 1.67 nmol/min/mg; in the data set on Saccharomyces cerevisiae [16] it was 2.11 nmol/min/mg; in the data set with Saccharomyces cerevisiae [17] it was 1.63 nmol/min/mg. For the same compound, the Activity with Saccharomyces cerevisiae [12] and with Saccharomyces cerevisiae [21] was 5 µM each time.

As for `CC(C)C[C@H](NC(=O)[C@@H](N)COCCN)C(=O)NCC(=O)O`, the Stability was determined as 14 nmol/min in the data set with Saccharomyces cerevisiae [22]; 20 nmol/min in the data set on Candida albicans [23]; 14 nmol/min with Saccharomyces cerevisiae [24]; 14 nmol/min in the data set with Saccharomyces cerevisiae [25]; 20 nmol/min with Candida albicans [26]; 14 nmol/min with Saccharomyces cerevisiae [29]. Also, the Stability with Candida albicans [30] is recorded as 20 nmol/min; with Saccharomyces cerevisiae [33], 14 nmol/min. Further, the Drug uptake in the data set with Saccharomyces cerevisiae [9] stood at 1.31 nmol/min/mg; in the data set on Saccharomyces cerevisiae [11] it was 0.87 nmol/min/mg; in the data set with Saccharomyces cerevisiae [27] it was 0.85 nmol/min/mg; in the data set with Saccharomyces cerevisiae [28], 1.26 nmol/min/mg; in the data set on Saccharomyces cerevisiae [16], 1.42 nmol/min/mg; with Saccharomyces cerevisiae [17] it was 0.69 nmol/min/mg. Besides, the Drug uptake in the data set on Saccharomyces cerevisiae [31] is 1.32 nmol/min/mg; in the data set with Saccharomyces cerevisiae [32], 0.7 nmol/min/mg.

On to `C[C@H](N)C(=O)N[C@@H](C)C(=O)O` (H-Ala-Ala-OH), for which the Drug uptake in the data set on Saccharomyces cerevisiae [9] was 4.08 nmol/min/mg; in the data set with Saccharomyces cerevisiae [11], 2.59 nmol/min/mg; in the data set on Saccharomyces cerevisiae [27], 2.61 nmol/min/mg; with Saccharomyces cerevisiae [28], 3.94 nmol/min/mg; in the data set on Saccharomyces cerevisiae [16], 4.46 nmol/min/mg; in the data set with Saccharomyces cerevisiae [17], 2.58 nmol/min/mg. Also, the Drug uptake with Saccharomyces cerevisiae [31] was 4.2 nmol/min/mg; with Saccharomyces cerevisiae [32], 2.55 nmol/min/mg.

The values are drawn from ChEMBL document CHEMBL1649115, “Enhanced susceptibility to antifungal oligopeptides in yeast strains overexpressing ABC multidrug efflux pumps” (Antimicrob Agents Chemother, 2008).
